The list is not random: actives were taken first. Their share in the collection is about 3.1%.
CSC inhib = blocks cancer stem cells | cancer stem cell-like cells viability, luminescence | inhibition, % at 7.5 µM | 300,000 compounds, 1.1% hits; in the data active = inhibition above about 75%; inconclusive = no clear call, values can overlap the other calls; tested in HMLE shEcad cells
Calb FLC = C. albicans growth modulation with fluconazole; C. albicans CaCi-2 (fluconazole-resistant clinical isolate) + fluconazole, Alamar Blue growth, 48 h; growth inhibition, % (test concentration not listed); 300,000 compounds, 0.57% hits; AID 1979;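 active = growth inhibition above about 58% in most replicates, limit read from the data, passing the limit was not always enough; inconclusive = exactly half the replicates above a set limit; inactive = most replicates below a set limit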;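 also: all wells also contain fluconazole at 8 µg/ml as a sub-toxic cotreatment; 0% = median of DMSO wells and 100% = median of geldanamycin control wells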
A1 inh = inhibitors of the anti-apoptotic protein A1, read as caspase activation. MEF A1-2A-BIM cells, Caspase-Glo 3/7 luminescence, 3 h; percent of clofoctol response, vehicle zero. 330,000 compounds, 0.066% hits. caspase activation, % (no concentration beside the values). AID 2462;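 active = over half of replicate activation scores above 10%, or exactly half above 10 with the replicate mean above 10; inconclusive = replicate mean below 10 yet half the replicates above 10; inactive = over half of replicates below 10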
T cruzi inh = blocks replication of Trypanosoma cruzi; T. cruzi beta-gal in NIH3T3, luminescence, 90 h; inhibition, % (no concentration beside the values); 300,000 compounds, 1.4% hits;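 active = mean inhibition across valid replicates above about 55%, limit read from the data; inconclusive = mean below that limit but half or more replicates reach it; inactive = mean below it, under half of replicates reach it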;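 also: signal also drops with host cell toxicity which is not excluded here; 0% = plate median of DMSO wells and 100% = zero luminescence signal; higher percent means less beta-gal luminescence so fewer parasites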
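Assay system: NIH/3T3 fibroblasts plus reporter T. cruzi. Amount: NIH/3T3 cells, 5,000 per well. Buffer or medium: DMEM, 2% fetal bovine serum. Doses: compound pinned at 50 nL/well, DMSO. Schedule: ≥90 h infection period, 3 h prior cell attachment. Signal: luminescent β-galactosidase signal after 60 min lysis. Read-out: parasite load inhibition, %.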
TAG inh = reduces triacylglycerol accumulation in H9c2 cells; Nile Red lipid (TAG) fluorescence; cells loaded with 200 µM oleic acid; inhibition, % at 12.5 µM; 230,000 compounds, 0.66% hits; AID 651582;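 active = pattern-corrected inhibition of lipid staining of at least 50% with the nuclear-stain viability signal not falling by more than 50%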;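 also: 0% = DMSO wells and 100% = triacsin C control wells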
Beta cell apopt = beta cell apoptosis inhibition | INS-1E cytokine-induced death, ATP luminescence, 48 h; percent of positive-control rescue, neutral wells zero | protection from apoptosis, % (concentration not given with the values) | 300,000 compounds, 0.8% hits | AID 435005;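 active = Every replicate reaches about 75%, or at least half do and their mean reaches it too, limit read from the data; inconclusive = At least half of replicates reach the limit but their mean does not; inactive = Under half of replicates reach the limit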;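 also: 0% = cytokine-treated negative control wells and 100% = positive control rescue; higher means more ATP so stronger rescue from cytokine killing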
* = called active by the depositor; ? = inconclusive; / = not tested or not shown.

SMILES | CSC inhib | Calb FLC | A1 inh | T cruzi inh | TAG inh | Beta cell apopt
O=C(Nc1ccc([N+](=O)[O-])cn1)c1cc(-c2cccc(Br)c2)nc2ccccc12 | / | 19 | 3 | 53 | / | 10
O=C(COc1ccccc1F)Nc1cc(S(=O)(=O)N2CCOCC2)ccc1N1CCOCC1 | 13 | -3 | 0 | 11 | 8 | -4
O=C(c1ccc(-n2cncn2)c([N+](=O)[O-])c1)N1CCN(S(=O)(=O)c2ccc(Cl)cc2)CC1 | -5 | 6 | 2 | 13 | 2 | 1
CCOC(=O)C1=C(COC(=O)COc2ccccc2C(C)C)NC(=O)NC1C (stereo unspecified) | / | / | / | / | 3 | /
CN(C)N1C(N)=C(C#N)C(c2ccc(Br)cc2)C2=C1CC(C)(C)CC2=O (stereo unspecified) | -2 | 0 | 0 | 14 | / | 11
CCCNC(=O)C1(C)CCN1C(=O)Cc1ccc(C(C)(C)C)cc1 (stereo unspecified) | / | / | / | / | -19 | /
COc1cc(NC(=O)COc2ccc(Cl)cc2)ccc1-c1cc2ccccc2oc1=O | 47 | 46 | 0 | 30 | / | -9
Cn1nccc1C(=O)N/N=C/c1c(O)ccc2ccccc12 | 63 | 0 | -2 | -3 | / | 100*
O=C(NCc1ccco1)C(c1ccccc1F)N(Cc1cccnc1)C(=O)Cn1nnc2ccccc21 (stereo unspecified) | -10 | 0 | 0 | 66* | / | 0
CCOC(=O)CC(=O)CSc1nc(C)cc(C)c1C#N | -3 | 54 | 0 | 5 | 18 | /
CCC(=O)OCC(=O)[C@@]1(OC(=O)CC)[C@@H](C)C[C@H]2[C@@H]3CCC4=CC(=O)C=C[C@]4(C)[C@@]3(Cl)[C@@H](O)C[C@@]21C | 7 | / | -1 | / | 9 | 3
Cc1ccc(-n2nnnc2SCC(=O)c2cc(C)n(CC3CCCO3)c2C)cc1 (stereo unspecified) | 10 | 15 | 0 | 58* | / | -7
CC(/C=C/c1ccco1)=N\NC(=O)CNc1ccc2ccccc2c1 | 2 | 116* | 0 | 3 | 6 | 0
O=C(NNc1ccccc1)C(CCO)C(=O)NNc1ccccc1 | -2 | 100* | 1 | 3 | / | -5
CCOC(=O)c1c(NC(=O)CSc2nnnn2-c2ccccc2OCC)sc2c1CC(C)(C)NC2(C)C | 56 | -2 | 0 | 57* | 26 | 37
CCN1CCN(c2ccc(S(=O)(=O)N3CCOCC3)cc2NC(=O)COc2ccc(F)cc2Cl)CC1 | 4 | 3 | -1 | 57* | 10 | /
Cc1c(N=Cc2c(O)n(C)c(=O)c3ccccc23)c(=O)n(-c2ccccc2)n1C | -3 | -6 | -1 | -13 | / | 9
CC1(c2ccccc2)CC(C)(C)N(C(=O)C2CCCO2)c2ccccc21 (stereo unspecified) | 15 | -5 | 0 | 10 | / | -27
Cc1cc(C)nc(N/N=C/C=C/c2ccccc2)n1 | -23 | -23 | -1 | -6 | 0 | -1
CCOc1cc(/C=C2\COc3ccccc3C2=O)cc(Br)c1OCC(=O)N(C)C | 61 | -16 | 2 | -17 | / | 100*
Cc1ccc(NC(=O)CN(C)C(=O)COc2ccc(Br)cc2)cc1 | / | / | / | / | -1 | /
NC(Cc1ccccc1)c1csc(NC(=O)c2cccc(OC(F)(F)F)c2)n1 (stereo unspecified) | / | / | / | / | 26 | /
CCOC(=O)c1cc2c(OC)c(OC)ccc2c2[nH]cc(C#N)c(=O)c12 | / | / | / | / | 1 | /
O=C1C(Cl)=C(NCCN2CCCCC2)C(=O)c2ccccc21 | 107* | -1 | 0 | 67* | / | 112*
CCNC(=S)N(CCO)Cc1cc2cc3c(cc2[nH]c1=O)OCO3 | 2 | 0 | -1 | -1 | / | /
SMILES | CSC inhib | Calb FLC | A1 inh | T cruzi inh | TAG inh | Beta cell apopt
Cc1ccc(NC(=S)N(CCCN2CCOCC2)Cc2cccnc2)cc1C | -14 | -15 | 0 | 68* | 9 | -9
CCN(c1ccccc1)S(=O)(=O)c1ccc(Cl)c(NC(=O)CN2CCCCCC2)c1 | ? | -4 | 0 | 60* | -4 | 104*
O=C(CN(c1cccc(C(F)(F)F)c1)S(=O)(=O)c1ccc(Cl)c([N+](=O)[O-])c1)NCc1ccccc1Cl | 101* | -7 | 0 | 23 | / | -9
CC(/C=N/NC(=O)c1cc(-c2ccc(C)s2)[nH]n1)=C\c1ccccc1 | 87* | 11 | 0 | -45 | 2 | 20
Cc1ccc(C)c(N2C(=O)CC(Cc3ccc(Br)cc3)C2=O)c1 (stereo unspecified) | 1 | 11 | 0 | 1 | -9 | 2
Cc1nn(-c2ccccc2)c(N)c1N=Nc1ccc(Cl)cc1 | 79* | 98* | 1 | -14 | / | -2
Cc1cc(C)n(-c2nc(NCCCN(C)C)c3c4c(sc3n2)COC(C)(C)C4)n1 | 13 | -32 | 0 | 7 | 34 | -2
